Laboratory results taken from ChEMBL document CHEMBL5653623 (J Pharmacol Exp Ther, 2015).
The source made the active and inactive calls. No cut-off for these calls is given here.

How the values were obtained:
[1] = Toxicity in C57Bl/6 mouse assessed as change in body weight measured after 11 days; details: in vivo, 264 h, time 11 day
In short: (§1)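 Male C57Bl/6 mice, singly housed on a reversed 12 h light cycle, were fed diet formulated to give 3, 10, 30, 60 or 120 mg/kg/day (assumes 3 g/day intake) or untreated diet for 11 days. Body weight and food intake were monitored. Spontaneous locomotion and rearing were recorded over 60 min. On day 11, mice were euthanized 4, 8 or 24 h after dark onset and plasma and brain drug levels measured; n = 5 per group.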

[2] = test system: Mus musculus; assay: Effect on behavioral changes in 14 weeks old MitoPark mouse striatum assessed as TH level at 30 mg/kg/day by […] relative to control; type: functional
In short: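 Striatal protein (20 μg) from diet-treated MitoPark and wild-type mice was denatured at 70 °C for 10 min and run on 3-8% Tris-acetate gels. Blots were probed with anti-tyrosine hydroxylase and anti-GAPDH overnight at 4 °C, then an HRP secondary. TH is expressed as % of control.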

[3] = Unbound brain concentration in C57Bl/6 mouse at 10 mg/kg, po administered for 1 hr; type: ADME, organism-based; details: in vivo
[4] = molecular target: Sodium-dependent noradrenaline transporter (Homo sapiens, UniProt P23975); assay: Inhibition of norepinephrine transporter (unknown origin)
Chain of Sodium-dependent noradrenaline transporter (P23975 whole entry): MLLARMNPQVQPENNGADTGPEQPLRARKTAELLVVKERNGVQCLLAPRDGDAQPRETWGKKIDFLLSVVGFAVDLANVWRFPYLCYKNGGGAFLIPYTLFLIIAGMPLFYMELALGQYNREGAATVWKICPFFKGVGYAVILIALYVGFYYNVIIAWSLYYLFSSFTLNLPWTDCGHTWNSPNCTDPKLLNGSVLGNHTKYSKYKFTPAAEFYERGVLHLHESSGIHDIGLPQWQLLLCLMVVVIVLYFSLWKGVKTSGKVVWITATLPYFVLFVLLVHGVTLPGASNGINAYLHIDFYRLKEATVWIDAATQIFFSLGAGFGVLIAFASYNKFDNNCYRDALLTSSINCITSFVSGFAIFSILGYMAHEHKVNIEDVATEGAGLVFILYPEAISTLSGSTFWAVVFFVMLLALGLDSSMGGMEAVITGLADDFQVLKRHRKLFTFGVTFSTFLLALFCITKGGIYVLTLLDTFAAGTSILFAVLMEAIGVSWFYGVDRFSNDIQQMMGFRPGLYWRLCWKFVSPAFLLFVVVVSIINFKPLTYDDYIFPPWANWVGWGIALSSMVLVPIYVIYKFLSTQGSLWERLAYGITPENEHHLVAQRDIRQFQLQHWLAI
In short: (§2)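 Radioligand binding selectivity screen was run at 10 μM, mean of three determinations. Where inhibition exceeded 50%, full concentration-displacement curves were run in triplicate and IC50 was obtained by nonlinear least-squares regression.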

[5] = molecular target: Leucine-rich repeat serine/threonine-protein kinase 2 (Mus musculus) (UniProt Q5S006); assay: In vivo inhibition of LRRK2 in C57Bl/6 mouse brain assessed as decrease in pSer935 LRRK2 at 10 to 100 mg/kg, po measured after 1 hr by Western blotting analysis relative to control; type: functional, organism-based; details: dose 10-100 mg/kg
Chain of Leucine-rich repeat serine/threonine-protein kinase 2 (Mus musculus) (Q5S006 whole entry): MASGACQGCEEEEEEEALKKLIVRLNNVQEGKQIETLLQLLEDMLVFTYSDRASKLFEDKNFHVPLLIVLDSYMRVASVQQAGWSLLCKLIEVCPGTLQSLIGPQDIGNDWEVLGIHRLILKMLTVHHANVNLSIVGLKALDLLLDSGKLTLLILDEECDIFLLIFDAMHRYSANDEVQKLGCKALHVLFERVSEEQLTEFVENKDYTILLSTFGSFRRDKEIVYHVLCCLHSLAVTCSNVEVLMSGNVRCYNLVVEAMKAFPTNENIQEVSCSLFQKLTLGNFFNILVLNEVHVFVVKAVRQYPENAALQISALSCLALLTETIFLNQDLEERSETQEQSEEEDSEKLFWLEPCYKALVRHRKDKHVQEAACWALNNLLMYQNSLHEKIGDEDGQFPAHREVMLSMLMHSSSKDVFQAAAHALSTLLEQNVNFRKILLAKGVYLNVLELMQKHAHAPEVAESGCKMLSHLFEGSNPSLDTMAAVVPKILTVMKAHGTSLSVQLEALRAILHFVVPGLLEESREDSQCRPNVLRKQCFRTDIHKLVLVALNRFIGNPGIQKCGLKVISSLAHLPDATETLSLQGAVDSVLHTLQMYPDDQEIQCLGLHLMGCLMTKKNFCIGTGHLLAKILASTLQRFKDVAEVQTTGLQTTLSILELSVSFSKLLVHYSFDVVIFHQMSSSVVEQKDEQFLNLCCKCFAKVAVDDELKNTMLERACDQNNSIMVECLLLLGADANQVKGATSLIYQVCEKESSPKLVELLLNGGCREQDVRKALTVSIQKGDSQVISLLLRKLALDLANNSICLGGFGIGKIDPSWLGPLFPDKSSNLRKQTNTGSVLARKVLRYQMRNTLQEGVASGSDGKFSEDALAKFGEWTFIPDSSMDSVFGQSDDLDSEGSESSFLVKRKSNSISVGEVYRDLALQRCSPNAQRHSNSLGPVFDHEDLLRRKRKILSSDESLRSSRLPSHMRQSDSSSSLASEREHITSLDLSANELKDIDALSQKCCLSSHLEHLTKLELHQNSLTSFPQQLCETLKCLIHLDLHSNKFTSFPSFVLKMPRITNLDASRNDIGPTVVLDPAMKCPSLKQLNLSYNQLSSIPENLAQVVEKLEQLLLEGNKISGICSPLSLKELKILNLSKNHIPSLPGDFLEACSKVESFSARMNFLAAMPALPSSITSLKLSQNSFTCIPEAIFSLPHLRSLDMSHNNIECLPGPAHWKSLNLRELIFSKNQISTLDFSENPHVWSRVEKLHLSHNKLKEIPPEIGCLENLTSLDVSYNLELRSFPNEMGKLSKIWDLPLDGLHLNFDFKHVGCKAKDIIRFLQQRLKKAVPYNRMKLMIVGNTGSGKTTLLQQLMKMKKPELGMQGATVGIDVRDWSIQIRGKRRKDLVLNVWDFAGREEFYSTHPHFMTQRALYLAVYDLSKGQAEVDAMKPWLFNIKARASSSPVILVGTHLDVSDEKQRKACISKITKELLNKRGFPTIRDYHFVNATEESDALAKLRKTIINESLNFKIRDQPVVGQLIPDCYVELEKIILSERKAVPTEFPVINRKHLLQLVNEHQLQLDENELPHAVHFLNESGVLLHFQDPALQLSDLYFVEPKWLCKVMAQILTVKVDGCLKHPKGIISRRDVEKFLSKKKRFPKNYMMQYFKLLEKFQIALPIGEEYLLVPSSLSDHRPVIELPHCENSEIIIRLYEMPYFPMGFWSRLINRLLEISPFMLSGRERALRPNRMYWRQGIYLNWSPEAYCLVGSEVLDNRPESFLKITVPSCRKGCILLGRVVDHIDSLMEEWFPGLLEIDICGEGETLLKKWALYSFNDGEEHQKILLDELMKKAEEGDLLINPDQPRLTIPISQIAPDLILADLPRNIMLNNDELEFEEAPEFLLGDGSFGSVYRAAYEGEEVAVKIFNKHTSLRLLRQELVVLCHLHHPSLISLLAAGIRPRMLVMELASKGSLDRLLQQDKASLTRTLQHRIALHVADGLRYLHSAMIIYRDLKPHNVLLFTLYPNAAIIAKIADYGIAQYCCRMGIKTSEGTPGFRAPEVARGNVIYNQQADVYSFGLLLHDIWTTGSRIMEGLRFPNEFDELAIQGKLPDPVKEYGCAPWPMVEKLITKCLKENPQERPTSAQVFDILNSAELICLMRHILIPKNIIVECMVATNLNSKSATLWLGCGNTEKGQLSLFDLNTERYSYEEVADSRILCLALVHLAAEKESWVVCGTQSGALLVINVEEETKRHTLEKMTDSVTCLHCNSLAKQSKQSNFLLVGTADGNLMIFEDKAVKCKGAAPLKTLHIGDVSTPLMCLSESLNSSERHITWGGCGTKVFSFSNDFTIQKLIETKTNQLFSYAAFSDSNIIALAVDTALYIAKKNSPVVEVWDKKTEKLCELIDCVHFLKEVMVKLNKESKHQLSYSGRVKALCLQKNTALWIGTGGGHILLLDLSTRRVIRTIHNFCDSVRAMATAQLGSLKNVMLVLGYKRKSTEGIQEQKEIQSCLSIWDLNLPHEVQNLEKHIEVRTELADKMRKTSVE
In short: (§3)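 Male C57Bl/6 mice, 20-25 g. Single oral dose of 1-100 mg/kg suspended in 30% Captisol (10 mL/kg), or vehicle, given 1 h before CO2 euthanasia. Cortex frozen on dry ice and pSer935 LRRK2 read by Western blot. n = 5 per group.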

[6] = Unbound plasma concentration in C57Bl/6 mouse administered for 11 days and measured after 24 hrs; type: ADME, cell-free; details: 264 h, time 11 day; in short: as §1
[7] = molecular target: Leucine-rich repeat serine/threonine-protein kinase 2 (Mus musculus) (UniProt Q5S006); assay: In vivo inhibition of LRRK2 in MitoPark mouse brain assessed as total LRRK2 protein level in presence of MJFF-2 antibody by Western blotting analysis; type: functional, organism-based
In short: (§4)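 MitoPark mice fed diet targeted to 30 mg/kg/day, or untreated diet, from 5 weeks of age. Cortex collected after 3, 9 or 15 weeks of treatment, n = 10 per group. Blots probed for pSer935 LRRK2, total LRRK2 (MJFF-2 antibody) and GAPDH. pSer935 reported relative to vehicle-diet MitoPark mice.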

[8] = molecular target: Leucine-rich repeat serine/threonine-protein kinase 2 (Mus musculus) (UniProt Q5S006); assay: In vivo inhibition of LRRK2 in 20 weeks old MitoPark mouse kidney assessed as reduction in pSer935 LRRK2 level at 30 mg/kg/day administered for 15 weeks by Western blotting analysis; type: functional, organism-based
In short: (§5)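 MitoPark mice on drug-containing diet targeted to 30 mg/kg/day from 5 weeks of age, with the diet reformulated every 3 weeks to hold the target. Untreated-diet MitoPark and wild-type littermate controls. Killed by CO2 at 20 weeks of age. Lung and kidney taken from 5 mice per group for pSer935 and total LRRK2 immunoblots.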

[9] = molecular target: Leucine-rich repeat serine/threonine-protein kinase 2 (Mus musculus) (UniProt Q5S006); assay: In vivo inhibition of LRRK2 in C57Bl/6 mouse kidney assessed as reduction in pSer935 LRRK2 administered for 11 days by Western blotting analysis; type: functional, organism-based; details: time 11.0 day
In short: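 Same 11-day in-diet design in male C57Bl/6 mice: 3-120 mg/kg/day or untreated diet, killed 4, 8 or 24 h after dark-cycle onset, n = 5 per group. Kidneys dissected for Western blot of pSer935 and total LRRK2, with total LRRK2 detected by MJFF-2 antibody.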

[10] = molecular target: Mitogen-activated protein kinase kinase kinase 14 (Homo sapiens, UniProt Q99558); assay: Inhibition of MAP3K14 (unknown origin)
Chain of Mitogen-activated protein kinase kinase kinase 14 (Q99558 whole entry): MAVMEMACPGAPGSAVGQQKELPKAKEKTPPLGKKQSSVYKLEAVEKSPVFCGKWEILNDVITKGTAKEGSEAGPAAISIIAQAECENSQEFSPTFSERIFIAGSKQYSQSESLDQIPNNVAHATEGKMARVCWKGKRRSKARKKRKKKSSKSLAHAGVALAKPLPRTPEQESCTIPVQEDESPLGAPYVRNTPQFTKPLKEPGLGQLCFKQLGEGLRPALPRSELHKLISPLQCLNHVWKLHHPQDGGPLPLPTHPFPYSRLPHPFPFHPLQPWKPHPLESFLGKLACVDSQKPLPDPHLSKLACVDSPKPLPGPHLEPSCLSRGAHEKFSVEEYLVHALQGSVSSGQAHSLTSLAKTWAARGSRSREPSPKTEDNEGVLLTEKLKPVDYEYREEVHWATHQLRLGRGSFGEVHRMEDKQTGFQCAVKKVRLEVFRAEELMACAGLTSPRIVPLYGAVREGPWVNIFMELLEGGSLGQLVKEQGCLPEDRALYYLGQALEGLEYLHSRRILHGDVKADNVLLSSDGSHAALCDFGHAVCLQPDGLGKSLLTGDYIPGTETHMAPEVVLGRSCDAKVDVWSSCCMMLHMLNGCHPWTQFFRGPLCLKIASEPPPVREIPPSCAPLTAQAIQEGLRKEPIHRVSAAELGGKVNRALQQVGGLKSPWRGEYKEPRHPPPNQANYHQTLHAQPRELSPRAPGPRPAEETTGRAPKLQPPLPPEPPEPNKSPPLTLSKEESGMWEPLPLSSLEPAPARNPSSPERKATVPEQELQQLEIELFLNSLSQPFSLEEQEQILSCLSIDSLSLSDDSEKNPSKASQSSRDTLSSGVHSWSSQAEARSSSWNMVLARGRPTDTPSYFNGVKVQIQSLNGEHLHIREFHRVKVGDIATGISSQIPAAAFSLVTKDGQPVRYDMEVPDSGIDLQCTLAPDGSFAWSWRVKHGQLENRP

[11] = test system: Mus musculus; assay: Effect on histological changes in 20 weeks old MitoPark mouse kidney assessed as accumulation of pigment in renal cortical tubules at 30 mg/kg/day administered for 15 weeks by hematoxylin and eosin staining based microscopic analysis; type: functional, organism-based
In short: (§6)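 MitoPark mice were fed diet targeting 30 mg/kg/day or vehicle for 15 weeks and euthanized at 20 weeks of age (n=5/group). Kidney and lung were fixed in 10% neutral buffered formalin, paraffin-embedded, sectioned at 5 µm, H&E-stained and examined microscopically.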

[12] = Unbound fraction in C57Bl/6 mouse plasma; type: ADME, cell-free
In short: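 Plasma and brain binding were determined by equilibrium dialysis at 1 μM.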

[13] = Unbound brain concentration in C57Bl/6 mouse at 100 mg/kg, po administered for 1 hr; type: ADME, organism-based; details: in vivo
[14] = Unbound brain concentration in C57Bl/6 mouse at 30 mg/kg, po administered for 1 hr; type: ADME, organism-based; details: in vivo
[15] = Inhibition of adenosine transporter (unknown origin); design: species or system Homo sapiens; in short: as §2
[16] = molecular target: Leucine-rich repeat serine/threonine-protein kinase 2 (Mus musculus) (UniProt Q5S006); assay: In vivo inhibition of LRRK2 in MitoPark mouse assessed as reduction in pSer935 LRRK2 at 30 mg/kg administered for 15 weeks and measured after 24 hrs by Western blotting analysis relative to control; type: functional, organism-based; in short: as §4
[17] = Effect on spontaneous locomotor activity in C57Bl/6 mouse assessed as rearing behaviour administered for 11 days by truScan photo beam activity system analysis; type: toxicity; details: in vivo, 264 h, time 11 day; in short: as §1
[18] = test system: Mus musculus; assay: Effect on histological changes in 20 weeks old MitoPark mouse lung assessed as slight enlargement of alveolar epithelial cells at 30 mg/kg/day administered for 15 weeks by hematoxylin and eosin staining based microscopic analysis; type: functional, organism-based; in short: as §6
[19] = molecular target: Leucine-rich repeat serine/threonine-protein kinase 2 (Mus musculus) (UniProt Q5S006); assay: In vivo inhibition of LRRK2 in C57Bl/6 mouse brain assessed as decrease in pSer935 LRRK2 measured after 1 hr by Western blotting analysis; type: functional, organism-based; details: dose 1-100 mg/kg, route po; in short: as §3
[20] = molecular target: Leucine-rich repeat serine/threonine-protein kinase 2 (Mus musculus) (UniProt Q5S006); assay: In vivo inhibition of LRRK2 in 20 weeks old MitoPark mouse lung assessed as reduction in total LRRK2 protein level at 30 mg/kg/day administered for 15 weeks by Western blotting analysis; type: functional, organism-based; in short: as §5
[21] = test system: Mus musculus; assay: Effect on behavioral changes in 8 weeks old MitoPark mouse striatum assessed as dopamine level at 30 mg/kg/day administered for 3 weeks by HPLC analysis; type: functional
In short: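 Striatum from MitoPark mice on diet targeting 30 mg/kg/day or vehicle diet (wild-type littermate controls) was homogenized by sonication in 0.1 M acid at 0.1 g/mL. Samples were held 60 min at 4 °C and centrifuged. Dopamine, DOPAC and HVA were measured by HPLC with electrochemical detection against a 3,4-DHBA internal standard and standard curves. Mean ± SEM.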

[22] = test system: Mus musculus; assay: Effect on behavioral phenotype in 11 weeks old MitoPark mouse assessed as decreased rearing behavior at 30 mg/kg/day administered for 6 weeks and measured after 60 mins; type: functional, organism-based
In short: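 MitoPark mice, 5 weeks old, were allocated by baseline 60-min LMA to untreated diet or diet targeting 30 mg/kg/day (reformulated every 3 weeks). Wild-type littermates received vehicle diet. Body weight and food intake were recorded weekly. 60-min LMA (distance, rearing) was run at 8, 11, 14 and 17 weeks of age.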

## C[C@@H]1CN(c2cc(-c3n[nH]c4ccc(OC5(C)CC5)cc34)ncn2)C[C@H](C)O1 [MLi-2]
[1]
  Activity: Non-Toxic
[2]
  Activity: 42.6%
[3]
  Drug uptake(free): 25.4 nM
[4]
  IC50: 3.8 µM
[5]
  inhibition: > 90%
[6]
  Drug uptake(free): Active
[7]
  inhibition: inactive
[8]
  inhibition: Active
[9]
  inhibition: Active
[10]
  IC50: 244 nM
[11]
  Activity: inactive
[12]
  fraction unbound: 0.008
[13]
  Drug uptake(free): 272.9 nM
[14]
  Drug uptake(free): 91.8 nM
[15]
  IC50: 9.7 µM
[16]
  inhibition: > 90%
[17]
  Activity: Non-Toxic
[18]
  Activity: Active
[19]
  inhibition: Dose-Dependent Effect
[20]
  inhibition: Active
[21]
  Activity: 1114 ng/g
[22]
  Activity: Active
